21 molecules from ChEMBL document CHEMBL1124444, “Hydroxyacetophenone-derived antagonists of the peptidoleukotrienes” (1989) can be followed below.

Details in all cases: Trachea
For experiment [1], the species on record is Cavia porcellus. In words: Percent inhibition of the leukotriene E4 (LTE4)-induced contraction of guinea pig tracheal spirals at 10 uM concentration; NS means data was not statistically significant.
Experiment [2] is filed under the species Cavia porcellus. In words: Percent inhibition of the leukotriene D4 (LTD4)-induced contraction of guinea pig tracheal spirals at 50 uM concentration. It counts as functional. In outline: (§1)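 Guinea pig tracheal spirals were split into paired sections in 10 mL baths of modified Krebs at 37 °C, gassed with 95% O₂/5% CO₂, under 2 g resting tension. After 60 min equilibration (washes every 15 min), reproducible contractions to 8 nM LTD₄ or 8 nM LTE₄ were obtained. Compound was added for 10 min, then agonist challenge repeated; percent inhibition is relative to the vehicle-treated paired section.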

For experiment [3], the species on record is Cavia porcellus. In words: Percent inhibition of the leukotriene D4 (LTD4)-induced contraction of guinea pig tracheal spirals at 10 uM concentration; NS means data was not statistically significant. The class given is functional. The essentials:
as §1

The species named for experiment [4] is Cavia porcellus. In words: Percent inhibition of the leukotriene D4 (LTD4)-induced contraction of guinea pig tracheal spirals at 10 uM concentration; NS means data was not statistically significant. It counts as functional. In outline: as §1
The species entered for experiment [5] is Cavia porcellus. In words: Percent inhibition of the leukotriene D4 (LTD4)-induced contraction of guinea pig tracheal spirals at 100 uM concentration. The class given is functional. The essentials:
as §1

For experiment [6], the species on record is Cavia porcellus. In words: Percent inhibition of the leukotriene D4 (LTD4)-induced contraction of guinea pig tracheal spirals at 10 uM concentration; NS meana data was not statistically significant. The class given is functional. In outline: as §1
For experiment [7], the species on record is Cavia porcellus. In words: Percent inhibition of the leukotriene E4 (LTE4)-induced contraction of guinea pig tracheal spirals at 50 uM concentration; NS means data was not statistically significant. The class given is functional. In outline: as §1
The species named for experiment [8] is Cavia porcellus. In words: Percent inhibition of the leukotriene E4 (LTE4)-induced contraction of guinea pig tracheal spirals at 10 uM concentration; NS means data was not statistically significant. The class given is functional. In outline: as §1
The species named for experiment [9] is Cavia porcellus. In words: Percent inhibition of the leukotriene E4 (LTE4)-induced contraction of guinea pig tracheal spirals at 10 uM concentration. The class given is functional. The essentials:
as §1

For experiment [10], the species on record is Cavia porcellus. In words: Percent inhibition of the leukotriene E4 ([…])-induced contraction of guinea pig tracheal spirals at 1 uM concentration; NS means data was not statistically significant. The class given is functional. In outline: as §1
The species named for experiment [11] is Cavia porcellus. In words: Percent inhibition of the leukotriene E4 (LTE4)-induced contraction of guinea pig tracheal spirals at 5 uM concentration. The class given is functional. In outline: as §1
For experiment [12], the species on record is Cavia porcellus. In words: Percent inhibition of the leukotriene E4 (LTE4)-induced contraction of guinea pig tracheal spirals at 1 uM concentration.
For experiment [13], the species on record is Cavia porcellus. In words: Inhibition of the leukotriene D4 (LTD4)-induced contraction of guinea pig tracheal spirals at 10 uM concentration. The class given is functional. The essentials: as §1
For experiment [14], the species on record is Cavia porcellus. In words: Percent inhibition of the leukotriene E4 (LTE4)-induced contraction of guinea pig tracheal spirals at 10 uM concentration; NS means data was not statistically significant. The class given is functional. The essentials:
as §1

The species named for experiment [15] is Cavia porcellus. In words: Percent inhibition of the leukotriene E4 (LTE4)-induced contraction of guinea pig tracheal spirals at 50 uM concentration. It counts as functional. In outline:
as §1

For experiment [16], the species on record is Cavia porcellus. In words: Percent inhibition of the leukotriene E4 (LTE4)-induced contraction of guinea pig tracheal spirals at 50 uM concentration; NS means data was not statistically significant. It counts as functional. In outline: as §1
For experiment [17], the species on record is Cavia porcellus. In words: Percent inhibition of the leukotriene D4 (LTD4)-induced contraction of guinea pig tracheal spirals at 4 uM concentration; NS means data was not statistically significant. It counts as functional. The essentials: as §1
For experiment [18], the species on record is Cavia porcellus. In words: Percent inhibition of the leukotriene E4 -induced contraction of guinea pig tracheal spirals at 1 uM concentration. It counts as functional. The essentials: as §1
For experiment [19], the species on record is Cavia porcellus. In words: Percent inhibition of the leukotriene E4 -induced contraction of guinea pig tracheal spirals at 10 uM concentration. It counts as functional. In outline: as §1
For experiment [20], the species on record is Cavia porcellus. In words: Percent inhibition of the leukotriene E4 (LTE4)-induced contraction of guinea pig tracheal spirals at 3.3 uM concentration.
The species named for experiment [21] is Cavia porcellus. In words: Percent inhibition of the leukotriene D4 (LTD4)-induced contraction of guinea pig tracheal spirals at 4 uM concentration; NS means data was not statistically significant. The class given is functional. In outline:
as §1

For experiment [22], the species on record is Cavia porcellus. In words: Percent inhibition of the leukotriene D4 (LTD4)-induced contraction of guinea pig tracheal spirals at 50 uM concentration; NS means data was not statistically significant. The class given is functional. In outline:
as §1

Turning to `CCCc1c(NC(=O)c2ccc(C(=O)O)cc2OC)ccc(C(C)=O)c1O`, the inhibition entry in the experiment listed under Cavia porcellus [1] was “Not statistically significant”. As for `CCCc1c(OCc2ccc(C(=O)O)cc2OC)ccc(C(=O)c2ccccc2)c1O`, the inhibition result in the experiment filed under Cavia porcellus [1] is “Not statistically significant”. The inhibition at 50 µM in the experiment listed under Cavia porcellus [2] was determined as 20%. For `COc1cc(C(=O)O)ccc1COc1ccc2c(C)cc(=O)oc2c1`, the inhibition result in the experiment listed under Cavia porcellus [3] is “Not statistically significant”. Take `CCCc1c(OCc2ccccc2C(=O)O)ccc(C(C)=O)c1O`: the inhibition entry in the experiment listed under Cavia porcellus [4] is “Not statistically significant”. This molecule also showed an inhibition at 100 µM in the experiment filed under Cavia porcellus [5] of 91%. Consider `COc1cc(C(=O)O)ccc1COc1ccc(C(C)=O)c(O)c1`, for which the inhibition entry in the experiment filed under Cavia porcellus [6] is “Not statistically significant”. Consider `CCCc1c(OCc2ccc(C(=O)O)cc2OC)ccc(CCC(=O)O)c1O`, for which, in the experiment filed under Cavia porcellus [7], the inhibition result is “Not statistically significant”. With `CCCc1c(OCc2ccc(C(=O)O)cc2OC)ccc(C(=O)Oc2ccccc2)c1O`, the inhibition entry in the experiment listed under Cavia porcellus [8] was “Not statistically significant”.

Molecule `CCCc1c(OCc2ccc(C(=O)O)cc2OC)ccc(C(=O)CC)c1O` yielded an inhibition at 10 µM in the experiment filed under Cavia porcellus [9] of 97%. Further, the inhibition entry in the experiment listed under Cavia porcellus [10] was “Not statistically significant”. This molecule also displayed an inhibition at 5 µM in the experiment listed under Cavia porcellus [11] of 73%. In the experiment filed under Cavia porcellus [12], `CCCc1c(OCc2ccc(NC(=O)c3ccccc3C(=O)O)cc2)ccc(C(C)=O)c1O` showed an inhibition at 1 µM of 49%. Regarding `CCCc1c(N(Cc2ccc(C(=O)O)cc2OC)C(C)=O)ccc(C(C)=O)c1O`, the inhibition result in the experiment filed under Cavia porcellus [1] is “Not statistically significant”. In the experiment filed under Cavia porcellus [13], `CCCc1c(OCc2cccc(C(=O)O)c2)ccc(C(C)=O)c1O` had an inhibition at 10 µM of 50%. At 100 µM the inhibition in the experiment filed under Cavia porcellus [5] was 100%.

`CCCc1c(OCc2ccccc2-c2nn[nH]n2)ccc(C(C)=O)c1O`: the inhibition entry in the experiment listed under Cavia porcellus [1] was “Not statistically significant”. On to `CCCc1c(OCc2ccc(C(=O)O)cc2OC)ccc(C(=O)N(C)C)c1O`, for which the inhibition entry in the experiment listed under Cavia porcellus [14] is “Not statistically significant”. In the experiment filed under Cavia porcellus [15], this molecule gave an inhibition at 50 µM of 84%. `COc1cc(C(=O)O)ccc1COc1ccc(C(C)=O)c(O)c1CCCC(=O)O`: the inhibition result in the experiment listed under Cavia porcellus [16] is “Not statistically significant”. In turn, `CCCc1c(OCc2ccc(C(=O)O)cc2OC)ccc(C(C)=O)c1N` had an inhibition at 10 µM in the experiment listed under Cavia porcellus [13] of 43%. The inhibition entry in the experiment listed under Cavia porcellus [17] is “Not statistically significant”. As for `COc1cc(C(=O)O)ccc1COc1ccc(C(C)=O)c(O)c1Cc1ccccc1`, testing at 1 µM in the experiment filed under Cavia porcellus [18] gave an inhibition of 39%. The inhibition at 10 µM in the experiment listed under Cavia porcellus [19] turned out to be 100%.

As for `CCCc1c(OCc2ccc(C(=O)O)cc2OC)ccc(C(=O)O)c1O`, the inhibition entry in the experiment filed under Cavia porcellus [16] is “Not statistically significant”. For the molecule `CCCc1c(OCc2ccc(C(=O)Nc3nn[nH]n3)cc2OC)ccc(C(C)=O)c1O`, in the experiment filed under Cavia porcellus [20], at 3.3 µM the inhibition was 43%. For `CCCc1c(OCc2ccc(C(=O)O)c(OC)c2)ccc(C(C)=O)c1O`, in the experiment listed under Cavia porcellus [21], the inhibition entry is “Not statistically significant”. In the experiment listed under Cavia porcellus [13], this molecule yielded an inhibition at 10 µM of 44%. Turning to `CCCc1c(OCCC[S+]([O-])CC(=O)O)ccc(C(C)=O)c1O` (stereo not given), the inhibition result in the experiment filed under Cavia porcellus [4] is “Not statistically significant”. Consider `CCCCCCc1c(OCc2ccc(C(=O)O)cc2OC)ccc(C(C)=O)c1O`, for which the inhibition entry in the experiment filed under Cavia porcellus [22] was “Not statistically significant”.
